Tests used:
[1] = Permeability from apical to basolateral side of human Caco2 cells after 120 mins; details: Caco-2
Histamine H1 receptor = Histamine H1 receptor (Homo sapiens, UniProt P35367); experiment: Displacement of [3H]pyrilamine from human histamine H1 receptor expressed in CHO-K1 cells after 60 mins by scintillation counting; assay type: cell-based
Mus musculus [2] = experiment: Antiinflammatory activity in ovalbumin-sensitized BALB/c mouse biphasic allergic model assessed as late type reaction at 10 mg/kg, po administered 1 hr before ovalbumin challenge measured 24 hrs after elicitation by ear swelling assay; assay type: functional
Procedure, shortened: (§1)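 Female Balb/c mice, 8 weeks old, sensitized i.p. with OVA plus alum. Two weeks later, compound given orally as a 0.5% methylcellulose suspension at 10 mg/kg, 1 h before intradermal OVA into the ear.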

Mus musculus [3] = experiment: Antiinflammatory activity in ovalbumin-sensitized BALB/c mouse biphasic allergic model assessed as immediate type reaction at 10 mg/kg, po administered 1 hr before ovalbumin challenge measured 1 hr after elicitation by ear swelling assay; assay type: functional; procedure, shortened: as §1
Homo sapiens = species on record: Homo sapiens; experiment: Ratio of IC50 for human adrenergic alpha1 to IC50 for human histamine H1 receptor
Mus musculus [4] = experiment: In vivo antihistaminic activity at histamine H1 receptor in ddY mouse assessed as inhibition of histamine-induced skin vascular permeability at 3 mg/kg, po administered 1 hr before histamine challenge by Evan's blue staining; assay type: functional
Procedure, shortened: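 Female ddY mice, 8 weeks old, dosed orally at 3 mg/kg as a suspension in 0.5% methylcellulose, 1 h before intradermal histamine ([…]) into back skin, following i.v. Evans blue. Mice sacrificed 30 min after histamine; dyed area measured. % inhibition, mean ± SE of six mice.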

[5] = molecular target: T1, Adrenergic receptor alpha-1 (Homo sapiens, UniProt P35348+P25100+P35368); experiment: Displacement of [3H]prazosin from human adrenergic alpha1 expressed in CHO-K1 cells after 30 mins by scintillation counting; assay type: cell-based
T1 sequence (P35348 whole entry): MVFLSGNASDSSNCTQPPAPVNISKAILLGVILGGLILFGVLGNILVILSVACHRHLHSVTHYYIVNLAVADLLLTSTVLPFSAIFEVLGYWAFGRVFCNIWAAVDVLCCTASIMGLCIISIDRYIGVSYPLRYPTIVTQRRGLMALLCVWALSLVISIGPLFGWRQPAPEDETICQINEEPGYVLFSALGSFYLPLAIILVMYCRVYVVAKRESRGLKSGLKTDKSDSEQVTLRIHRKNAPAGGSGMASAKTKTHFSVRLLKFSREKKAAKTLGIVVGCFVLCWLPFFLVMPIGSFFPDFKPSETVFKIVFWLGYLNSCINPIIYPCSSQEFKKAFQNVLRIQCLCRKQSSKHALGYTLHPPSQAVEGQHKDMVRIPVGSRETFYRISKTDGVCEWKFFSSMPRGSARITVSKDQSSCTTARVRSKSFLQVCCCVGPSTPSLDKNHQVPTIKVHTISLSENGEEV
T1 sequence (P25100 whole entry): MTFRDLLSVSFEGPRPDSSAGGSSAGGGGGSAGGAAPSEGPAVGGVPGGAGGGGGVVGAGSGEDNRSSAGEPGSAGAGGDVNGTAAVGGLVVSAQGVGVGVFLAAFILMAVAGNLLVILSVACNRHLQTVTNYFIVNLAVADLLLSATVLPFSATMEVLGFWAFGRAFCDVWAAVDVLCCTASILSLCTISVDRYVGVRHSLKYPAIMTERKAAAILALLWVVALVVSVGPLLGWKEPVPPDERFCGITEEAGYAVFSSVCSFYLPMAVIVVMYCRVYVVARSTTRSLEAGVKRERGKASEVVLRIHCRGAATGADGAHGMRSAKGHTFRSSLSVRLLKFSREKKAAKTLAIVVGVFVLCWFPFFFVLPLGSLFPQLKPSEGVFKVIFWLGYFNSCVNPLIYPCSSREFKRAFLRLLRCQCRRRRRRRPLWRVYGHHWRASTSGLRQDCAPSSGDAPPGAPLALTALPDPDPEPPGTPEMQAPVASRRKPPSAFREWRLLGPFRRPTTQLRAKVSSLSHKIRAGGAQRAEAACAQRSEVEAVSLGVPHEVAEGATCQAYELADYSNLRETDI
T1 sequence (P35368 whole entry): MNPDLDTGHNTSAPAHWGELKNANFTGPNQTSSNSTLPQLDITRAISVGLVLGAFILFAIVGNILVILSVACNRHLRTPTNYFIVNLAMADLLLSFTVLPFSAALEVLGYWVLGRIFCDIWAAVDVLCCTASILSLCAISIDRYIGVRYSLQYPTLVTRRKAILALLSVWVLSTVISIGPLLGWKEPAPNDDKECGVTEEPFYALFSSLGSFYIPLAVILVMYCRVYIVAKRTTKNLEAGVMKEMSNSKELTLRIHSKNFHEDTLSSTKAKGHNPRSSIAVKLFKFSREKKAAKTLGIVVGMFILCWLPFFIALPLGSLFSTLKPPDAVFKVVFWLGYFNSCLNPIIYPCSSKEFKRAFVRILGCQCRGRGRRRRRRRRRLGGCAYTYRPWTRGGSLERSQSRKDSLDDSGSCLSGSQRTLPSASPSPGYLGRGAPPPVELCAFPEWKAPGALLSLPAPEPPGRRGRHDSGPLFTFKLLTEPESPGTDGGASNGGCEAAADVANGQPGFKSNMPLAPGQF
Procedure, shortened: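 Membranes from stable recombinant CHO-K1 cells expressing human α1 adrenoceptor were incubated with graded compound concentrations and 0.3 nM [3H]-prazosin in 50 mM Tris-HCl pH 7.6 for 30 min at room temperature. Nonspecific binding was defined with 1 µM prazosin. Samples were filtered on GF/B, washed and scintillation counted; specific binding is total minus nonspecific. Single experiment.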

[6] = Oral bioavailability in fasted rat at 10 mg/kg after 24 hrs; assay type: ADME, organism-based; details: in vivo
Procedure, shortened: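 Fasted male rats (n = 3 per route). Dosing: 1 mg/kg i.v. in 5% glucose/0.1 N HCl (9:1), or 10 mg/kg p.o. as a 0.5% methylcellulose suspension. Jugular blood sampled up to 24 h (po: 15, 30 min, 1, 2, 4, 6, 24 h) and plasma stored at -70 °C. AUCs taken from plasma concentration–time courses. BA = (AUCpo/Dpo)/(AUCiv/Div) × 100.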

Mus musculus [7] = species on record: Mus musculus; experiment: Ex vivo receptor occupancy of histamine H1 receptor in mouse brain at ED70 after 30 mins by scintillation counting; assay type: functional
Mus musculus [8] = species on record: Mus musculus; experiment: animal or person; assay type: functional; details: ddY, po

Histamine H1 receptor, sequence (P35367 whole entry): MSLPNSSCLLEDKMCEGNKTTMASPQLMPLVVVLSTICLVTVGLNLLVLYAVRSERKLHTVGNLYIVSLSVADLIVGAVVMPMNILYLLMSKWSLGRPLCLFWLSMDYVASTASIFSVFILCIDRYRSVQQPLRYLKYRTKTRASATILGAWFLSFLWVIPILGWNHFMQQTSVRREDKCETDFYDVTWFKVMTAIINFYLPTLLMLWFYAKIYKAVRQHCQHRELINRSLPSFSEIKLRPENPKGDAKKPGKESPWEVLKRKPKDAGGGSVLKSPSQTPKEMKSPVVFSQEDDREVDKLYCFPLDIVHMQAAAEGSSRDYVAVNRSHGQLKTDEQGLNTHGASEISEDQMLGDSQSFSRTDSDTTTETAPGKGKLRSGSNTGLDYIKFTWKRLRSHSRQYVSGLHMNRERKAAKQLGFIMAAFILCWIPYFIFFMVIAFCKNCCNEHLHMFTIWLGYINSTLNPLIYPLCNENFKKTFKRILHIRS

Papp A→B at 2 h [1]	IC50 (Histamine H1 receptor)	Structure (SMILES)	further results
1.6 ×10⁻⁶ cm/s	0.53 µM	Cn1c(N2CCCN(CCCN3c4cc(C(=O)O)ccc4COc4ccccc43)CC2)cc(=O)n(C)c1=O	
4 ×10⁻⁶ cm/s	0.092 µM	Cn1c(N2CCCN(CC/C=C3/c4ccccc4COc4ccc(CC(=O)O)cc43)CC2)cc(=O)n(C)c1=O	inhibition in vivo at 3 mg/kg (Mus musculus [4]): 32%
4.7 ×10⁻⁶ cm/s	0.54 µM	Cn1c(N2CCN(CC/C=C3\c4ccccc4COc4ccc(CC(=O)O)cc43)CC2)cc(=O)n(C)c1=O	
14.7 ×10⁻⁶ cm/s	0.195 µM	Cn1c(N2CCN(CC/C=C3/c4ccccc4CCc4ccc(CC(=O)O)cc43)CC2)cc(=O)n(C)c1=O	
3.8 ×10⁻⁶ cm/s	0.063 µM	Cn1c(N2CCCN(CC/C=C3/c4ccccc4COc4ccc(C(=O)O)cc43)CC2)cc(=O)n(C)c1=O	
6.3 ×10⁻⁶ cm/s	0.041 µM	Cn1c(N2CCCN(CCCN3c4ccccc4COc4ccc(C(=O)O)cc43)CC2)cc(=O)n(C)c1=O	inhibition in vivo at 3 mg/kg (Mus musculus [4]): 87%; bioavailability [6]: 23%
4.4 ×10⁻⁶ cm/s	0.07 µM	Cn1c(N2CCCN(CCCN3c4ccccc4CCc4ccc(C(=O)O)cc43)CC2)cc(=O)n(C)c1=O	inhibition in vivo at 10 mg/kg (Mus musculus [2]): 46%; inhibition in vivo at 10 mg/kg (Mus musculus [3]): 30%; inhibition in vivo at 3 mg/kg (Mus musculus [4]): 50%; bioavailability [6]: 33%
1.9 ×10⁻⁶ cm/s	0.128 µM	CC(C(=O)O)c1ccc2c(c1)N(CCCN1CCCN(c3cc(=O)n(C)c(=O)n3C)CC1)c1ccccc1CO2 (stereo not drawn)	
	0.325 µM	Cn1c(N2CCN(CC/C=C3/c4ccccc4COc4ccc(C(=O)O)cc43)CC2)cc(=O)n(C)c1=O	
	0.14 µM	Cn1c(N2CCN(CCCN3c4ccccc4COc4ccc(C(=O)O)cc43)CC2)cc(=O)n(C)c1=O	Activity (Mus musculus [7]): 20%

The remaining lines, values behind:

Structure (SMILES)	Papp A→B at 2 h [1]	IC50 (Histamine H1 receptor)	further results
Cn1c(N2CCCN(CC/C=C3/c4ccccc4CCc4ccc(C(=O)O)cc43)CC2)cc(=O)n(C)c1=O	6.9 ×10⁻⁶ cm/s	0.153 µM	
Cn1c(N2CCN(CC/C=C3/c4ccccc4COc4ccc(CC(=O)O)cc43)CC2)cc(=O)n(C)c1=O	7.3 ×10⁻⁶ cm/s	0.084 µM	inhibition in vivo at 10 mg/kg (Mus musculus [2]): 78%; inhibition in vivo at 10 mg/kg (Mus musculus [3]): 105%; Ratio IC50 (Homo sapiens): 57; inhibition in vivo at 3 mg/kg (Mus musculus [4]): 53%; IC50 [5]: 4.8 µM; bioavailability [6]: 76%
Cn1c(N2CCN(CCCN3c4ccccc4Sc4ccc(CC(=O)O)cc43)CC2)cc(=O)n(C)c1=O			inhibition in vivo at 10 mg/kg (Mus musculus [2]): 64%; inhibition in vivo at 10 mg/kg (Mus musculus [3]): 73%; Ratio IC50 (Homo sapiens): 11; Activity (Mus musculus [7]): 38%; inhibition in vivo at 3 mg/kg (Mus musculus [4]): 82%; ED70 (Mus musculus [8]): 1.61 mg/kg; IC50 [5]: 0.43 µM
CN1CCC(=C2c3ccccc3CC(=O)c3sccc32)CC1 [KETOTIFEN]			inhibition in vivo at 10 mg/kg (Mus musculus [2]): 3%; inhibition in vivo at 10 mg/kg (Mus musculus [3]): 119%; ED70 (Mus musculus [8]): 0.067 mg/kg
Cn1c(N2CCCN(CC/C=C3/c4ccccc4CCc4ccc(CC(=O)O)cc43)CC2)cc(=O)n(C)c1=O	4.8 ×10⁻⁶ cm/s	0.135 µM	
Cn1c(N2CCCN(CCCN3c4ccccc4COc4ccc(C(C)(C)C(=O)O)cc43)CC2)cc(=O)n(C)c1=O	4.6 ×10⁻⁶ cm/s	0.15 µM	
CC(C)(C(=O)O)c1ccc(C(O)CCCN2CCC(C(O)(c3ccccc3)c3ccccc3)CC2)cc1 (stereo not drawn) [FEXOFENADINE]			inhibition in vivo at 10 mg/kg (Mus musculus [2]): 6%; inhibition in vivo at 10 mg/kg (Mus musculus [3]): 61%; Activity (Mus musculus [7]): 12%
Cn1c(N2CCCN(CCCN3c4ccccc4COc4ccc(CC(=O)O)cc43)CC2)cc(=O)n(C)c1=O	1.6 ×10⁻⁶ cm/s	0.128 µM	
Cn1c(N2CCCN(CCCN3c4ccccc4CCc4ccc(C(C)(C)C(=O)O)cc43)CC2)cc(=O)n(C)c1=O	7 ×10⁻⁶ cm/s	0.075 µM	inhibition in vivo at 3 mg/kg (Mus musculus [4]): 67%; bioavailability [6]: 14%
Cn1c(N2CCCN(CCCN3c4ccccc4CCc4ccc(CC(=O)O)cc43)CC2)cc(=O)n(C)c1=O	2.6 ×10⁻⁶ cm/s	0.054 µM	
Cn1c(N2CCN(CCCN3c4ccccc4COc4ccc(CC(=O)O)cc43)CC2)cc(=O)n(C)c1=O	3 ×10⁻⁶ cm/s	0.255 µM	

— ChEMBL document CHEMBL1772991, “Synthesis and structure-activity relationship of tricyclic carboxylic acids as novel anti-histamines” (Bioorg Med Chem, 2011)
